An excerpt weighted towards active compounds, which were near 2.1% of everything screened.
KLF5 inh: suppresses KLF5 promoter-driven expression; AID 1700; 290,000 compounds, 0.23% hits; inhibition, % at 5 µM; DLD-1 KLF5 promoter-luciferase reporter, luminescence;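 active means inhibition above a per-plate limit of that plate's mean compound inhibition plus 3 SD, cut at about 60% in these data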;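 further: 0% = DMSO wells and 100% = LY294002 at 200 µM; higher means less KLF5 promoter-driven luciferase light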
bCat nuc transl: beta-catenin nuclear translocation modulation. HeLa beta-catenin nuclear translocation, immunofluorescence imaging. nuclear translocation activity, % at 5 µM. 190,000 compounds, 0.3% hits. AID 1665;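 active means nuclear translocation activity above 50% at 5 µM, with a well cell count of 50 or more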;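 further: per-cell ratio of nuclear to cytoplasmic median beta-catenin stain intensity; plate controls were DMSO negative control for no effect and GSK-3 inhibitor IX positive control for full effect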
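assay system = human HeLa cells, endogenous beta-catenin | times = compound treatment 24 h, 37°C, 5% CO2 | detection = Anti-beta-catenin immunofluorescence on PFA-fixed, Triton-permeabilized cells, DAPI nuclei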
IEC-6 tox: counter-screen for KLF5 inhibitors: cytotoxicity in IEC-6 cells. IEC-6 cytotoxicity, luminescence viability. inhibition, % at 5 µM. 290,000 compounds, 0.78% hits. AID 1825; in the data active means inhibition above about 22%;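 further: 0% = plate median of test compound wells and 100% = cytotoxic reference compound wells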
BaF3 tox: counter-screen for JAK2V617F inhibitors: parental Ba/F3 viability inhibitors; inhibition, % at 5.6 µM; CellTiter-Glo ATP luminescence; 220,000 compounds, 1.1% hits;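 active means inhibition above a per-campaign cutoff, the mean inhibition of all tested compounds plus 3 SD, cut at about 27% in these data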;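 further: 0% = DMSO wells and 100% = JAK Inhibitor I control wells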
MT stabilizer: stabilizes microtubules in HeLa cells. HeLa tubulin immunostaining HCS, 24 h; share of cells brighter than vehicle mean+2SD. % tubulin-high responders, % at 10 µM. 200,000 compounds, 0.83% hits. AID 2205;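 active means plate Z-score above 3 for both tubulin-high and condensed-nucleus cell shares, with cell loss under 80%, at 10 µM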;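 further: anti alpha tubulin signal scored within the nucleus-defined area of each cell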
Ba/F3 V617F tox: loss of viability in JAK2V617F-driven Ba/F3 cells. Ba/F3 EpoR-JAK2V617F viability, ATP luminescence. inhibition, % at 5.6 µM. 220,000 compounds, 1.1% hits. AID 1446;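 active means inhibition above the campaign mean plus 3 SD over all tested compounds, cut at about 24% in these data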;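 further: cytokine-independent growth of Ba/F3 cells driven by EpoR plus mutant JAK2; 0% = DMSO-treated cells and 100% = JAK inhibitor I control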
* marks the source's active call; other numbers are inactive results.

Results for CCn1c2ccccc2c2cc(NC(=O)c3cccc(OC)c3)ccc21 ?
KLF5 inh: -62; bCat nuc transl: -1; IEC-6 tox: 9; BaF3 tox: 2; MT stabilizer: 31*; Ba/F3 V617F tox: -3

What do the screens show for `O=S(=O)(Nc1cccc(-c2nc3cccnc3s2)c1)c1cccs1`?
KLF5 inh: -22; bCat nuc transl: -1; IEC-6 tox: 0; BaF3 tox: 6; Ba/F3 V617F tox: 0

How did COc1ccc(C2SCC(=O)N2CCc2ccc(OC)c(OC)c2)cc1 (centres undefined) do in these assays?
KLF5 inh: 1; bCat nuc transl: 82*; IEC-6 tox: 21; BaF3 tox: 14; MT stabilizer: 18*; Ba/F3 V617F tox: 14

Results for COc1cc(S(=O)(=O)Nc2cccnc2)ccc1F ?
KLF5 inh: -23; bCat nuc transl: 20; IEC-6 tox: -4; BaF3 tox: 5; MT stabilizer: 5; Ba/F3 V617F tox: -1

What do the screens show for `O=C(Nc1ccc(Cl)c(Cl)c1)Nc1ccccc1C(=O)O`?
KLF5 inh: -137; bCat nuc transl: -1; IEC-6 tox: -10; BaF3 tox: 45*; MT stabilizer: 1; Ba/F3 V617F tox: 18

What do the screens show for `CC(CCc1ccccc1)NC(=O)C1CCN(S(=O)(=O)N2CCOCC2)CC1` (centres undefined)?
KLF5 inh: 9; bCat nuc transl: 0; IEC-6 tox: -4; BaF3 tox: 91*; MT stabilizer: 3; Ba/F3 V617F tox: -4

How did O=C1CCC/C1=C\Nc1ccc(Cl)c([N+](=O)[O-])c1 do in these assays?
KLF5 inh: -2; bCat nuc transl: 0; IEC-6 tox: 0; BaF3 tox: 58*; Ba/F3 V617F tox: 1

What do the screens show for `CCC(=O)c1cn(CC(=O)Nc2c(C)cccc2C)c2ccccc12`?
KLF5 inh: -13; IEC-6 tox: 0

How did O=S(=O)(c1cccc(C(F)(F)F)c1)N1CCC(O)(c2cccnc2)CC1 do in these assays?
KLF5 inh: -14; bCat nuc transl: 2; IEC-6 tox: -2; BaF3 tox: 2; MT stabilizer: 5; Ba/F3 V617F tox: 0

How did COc1ccc(/C=C2\C(=O)NCC(=O)N2C)cc1 do in these assays?
KLF5 inh: -22; IEC-6 tox: 2

Results for COc1cccc(CNC(=O)C2CCCN(c3nc4ccccc4o3)C2)c1 (centres undefined) ?
KLF5 inh: -37; bCat nuc transl: -5; IEC-6 tox: -8; BaF3 tox: 5; MT stabilizer: 9; Ba/F3 V617F tox: -2

How did COc1ccc(-c2csc(NC(=O)c3ccccc3NS(=O)(=O)c3ccc(F)c(F)c3)n2)cc1 do in these assays?
KLF5 inh: 78*; bCat nuc transl: -4; IEC-6 tox: 58*; BaF3 tox: 103*; MT stabilizer: 8; Ba/F3 V617F tox: 100*

What do the screens show for `CCOC(=O)c1cnc(SC)nc1Oc1cccc(NS(=O)(=O)c2ccc(Cl)cc2)c1`?
KLF5 inh: 13; bCat nuc transl: -2; IEC-6 tox: 0; BaF3 tox: 11; MT stabilizer: 32*; Ba/F3 V617F tox: 2

What do the screens show for `CCOc1ccc(N2CC(=O)N(c3ccc(OCC)cc3)CC2=O)cc1`?
KLF5 inh: 17; bCat nuc transl: -1; IEC-6 tox: 0; BaF3 tox: 93*; MT stabilizer: 3; Ba/F3 V617F tox: -1

How did CC1c2cc3c(cc2CCN1CC(=O)Nc1ccccc1)OCCCO3 (centres undefined) do in these assays?
KLF5 inh: 10; IEC-6 tox: 6

What do the screens show for `COC(=O)Cn1cnc2c(cnn2-c2ccc(C)cc2)c1=O`?
KLF5 inh: -36; IEC-6 tox: 3

What do the screens show for `C=CCCC(=O)Nc1nc(C)c(-c2csc(Nc3ccccc3OC)n2)s1`?
KLF5 inh: 6; bCat nuc transl: 56*; IEC-6 tox: 7; BaF3 tox: 4; MT stabilizer: 36; Ba/F3 V617F tox: 1

Results for COc1ccc(NC(=O)n2ncc3c(C)cccc32)cc1OC ?
KLF5 inh: -117; IEC-6 tox: 0

How did Cn1c(O)c(C=NCC2CCNCC2)c(=O)n(C)c1=O do in these assays?
KLF5 inh: -7; bCat nuc transl: 2; IEC-6 tox: 1; BaF3 tox: 93*; MT stabilizer: 2; Ba/F3 V617F tox: 6

How did COc1ccccc1/C=N/NC(=O)CSc1cc(C)nc2ccccc12 do in these assays?
KLF5 inh: -7; bCat nuc transl: 35; IEC-6 tox: 6; BaF3 tox: 1; MT stabilizer: 27*; Ba/F3 V617F tox: -2

Results for COc1cccc(C2=NOC(C(=O)NCc3cccs3)C2)c1 (centres undefined) ?
KLF5 inh: -36; bCat nuc transl: 98*; IEC-6 tox: 6; BaF3 tox: -2; MT stabilizer: 22*; Ba/F3 V617F tox: -6

What do the screens show for `CN(c1ccccc1)S(=O)(=O)c1ccc(NC(=O)c2ccccc2)cc1`?
KLF5 inh: 8; bCat nuc transl: 1; IEC-6 tox: 2; BaF3 tox: 1; MT stabilizer: 2; Ba/F3 V617F tox: -5

How did CC1CCc2cc(F)ccc2N1C(=O)CCC(=O)O (centres undefined) do in these assays?
KLF5 inh: -23; bCat nuc transl: -2; IEC-6 tox: 4; BaF3 tox: 2; MT stabilizer: 4; Ba/F3 V617F tox: -1

Results for O=C(Nc1ccc(Cc2ccncc2)cc1)c1cccc([N+](=O)[O-])c1 ?
KLF5 inh: 8; bCat nuc transl: 0; IEC-6 tox: 4; BaF3 tox: 7; MT stabilizer: 6; Ba/F3 V617F tox: 0

Results for CCCNC(=O)c1ccc(COc2ccc(CCC)cc2OC)o1 ?
KLF5 inh: -79; IEC-6 tox: 2

How did CCOC(=O)C1=C(C)N=c2s/c(=C\c3ccc(C(=O)O)cc3)c(=O)n2C1c1ccc(OC)cc1OC (centres undefined) do in these assays?
KLF5 inh: 2; IEC-6 tox: 0

What do the screens show for `Cc1onc(-c2ccccc2Cl)c1C(=O)OCN1C(=O)c2ccccc2C1=O`?
KLF5 inh: -30; bCat nuc transl: -3; IEC-6 tox: 6; BaF3 tox: 95*; MT stabilizer: 5; Ba/F3 V617F tox: 4

How did Cc1oc(-c2ccccc2Cl)nc1CS(=O)CC(=O)N1CCN(c2ccccc2)CC1 (centres undefined) do in these assays?
KLF5 inh: -37; IEC-6 tox: -4

Results for O=C(NCCCn1ccnc1)c1cc2c(s1)CCCCC2 ?
KLF5 inh: -41; bCat nuc transl: 0; IEC-6 tox: 8; BaF3 tox: 0; MT stabilizer: 3; Ba/F3 V617F tox: -4

Source: PubChem (several laboratories)
